Measured values from ChEMBL document CHEMBL1151705, “Novel azalides derived from 16-membered macrolides. Part II: Isolation of the linear 9-formylcarboxylic acid and its sequential macrocyclization with an amino alcohol or an azidoamine” (2008).
In brackets after ≈: the same amount, converted by molar mass.

What was measured:
Moraxella catarrhalis [1] = experiment: Antimicrobial activity against drug-susceptible Moraxella catarrhalis 2 after 20 hrs by agar dilution method; type: functional
Summary of the method: (§1)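 Streptococci, H. influenzae and M. catarrhalis were precultured on blood agar plates. Suspensions of about 10⁶ CFU/ml were inoculated onto sensitivity disk agar supplemented with 5% horse blood and incubated at 37 °C for 20 h. MIC was read as the lowest drug concentration with no visible growth.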

Haemophilus influenzae [2] = experiment: Antimicrobial activity against drug-susceptible Haemophilus influenzae 3 after 20 hrs by agar dilution method; type: functional; summary of the method: as §1
Moraxella catarrhalis [3] = experiment: Antimicrobial activity against drug-susceptible Moraxella catarrhalis 1 after 20 hrs by agar dilution method; type: functional; summary of the method: as §1
Staphylococcus aureus [4] = experiment: Antimicrobial activity against drug-susceptible Staphylococcus aureus 2 after 20 hrs by agar dilution method; type: functional
Summary of the method: (§2)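 Agar dilution MIC. S. aureus seed culture was grown in sensitivity test broth. Cell suspension (about 10⁶ CFU/ml) was inoculated onto sensitivity disk agar with 5% horse blood and incubated at 37 °C for 20 h. MIC was the lowest drug concentration that prevented visible growth.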

Streptococcus pneumoniae [5] = experiment: Antimicrobial activity against drug-susceptible Streptococcus pneumoniae 2 after 20 hrs by agar dilution method; type: functional; summary of the method: as §1
Staphylococcus aureus [6] = experiment: Antimicrobial activity against Staphylococcus aureus 6 expressing inducible ermC after 20 hrs by agar dilution method
Streptococcus pneumoniae [7] = experiment: Antimicrobial activity against Streptococcus pneumoniae 10 expressing mefA after 20 hrs by agar dilution method; type: functional; summary of the method: as §1
Haemophilus influenzae [8] = experiment: Antimicrobial activity against drug-susceptible Haemophilus influenzae 4 after 20 hrs by agar dilution method; type: functional; summary of the method: as §1
Streptococcus pneumoniae [9] = experiment: Antimicrobial activity against Streptococcus pneumoniae 7 expressing inducible ermB after 20 hrs by agar dilution method; type: functional; summary of the method: as §1
Haemophilus influenzae [10] = experiment: Antimicrobial activity against drug-susceptible Haemophilus influenzae 2 after 20 hrs by agar dilution method; type: functional; summary of the method: as §1
Haemophilus influenzae [11] = experiment: Antimicrobial activity against drug-susceptible Haemophilus influenzae 1 after 20 hrs by agar dilution method; type: functional; summary of the method: as §1
Streptococcus pyogenes [12] = experiment: Antimicrobial activity against Streptococcus pyogenes 3 expressing mefA after 20 hrs by agar dilution method; type: functional; summary of the method: as §1
Streptococcus pneumoniae [13] = experiment: Antimicrobial activity against Streptococcus pneumoniae 9 expressing mefA after 20 hrs by agar dilution method; type: functional; summary of the method: as §1
Staphylococcus aureus [14] = experiment: Antimicrobial activity against drug-susceptible Staphylococcus aureus 209P JC-1 after 20 hrs by agar dilution method; type: functional; summary of the method: as §2
Staphylococcus aureus [15] = experiment: Antimicrobial activity against drug-susceptible Staphylococcus aureus 3 after 20 hrs by agar dilution method; type: functional; summary of the method: as §2
Streptococcus pneumoniae [16] = experiment: Antimicrobial activity against Streptococcus pneumoniae 8 expressing inducible ermB after 20 hrs by agar dilution method; type: functional; summary of the method: as §1
Streptococcus pneumoniae [17] = experiment: Antimicrobial activity against drug-susceptible Streptococcus pneumoniae DP1 Type1 after 20 hrs by agar dilution method; type: functional; summary of the method: as §1
Staphylococcus aureus [18] = experiment: Antimicrobial activity against Staphylococcus aureus 5 expressing inducible ermB after 20 hrs by agar dilution method; type: functional; summary of the method: as §2
Streptococcus pyogenes [19] = experiment: Antimicrobial activity against drug-susceptible Streptococcus pyogenes 1 after 20 hrs by agar dilution method; type: functional; summary of the method: as §1
Streptococcus pneumoniae [20] = experiment: Antimicrobial activity against drug-susceptible Streptococcus pneumoniae 3 after 20 hrs by agar dilution method; type: functional; summary of the method: as §1
Streptococcus pneumoniae [21] = experiment: Antimicrobial activity against Streptococcus pneumoniae 4 constitutively expressing ermB after 20 hrs by agar dilution method; type: functional; summary of the method: as §1
Streptococcus pneumoniae [22] = experiment: Antimicrobial activity against Streptococcus pneumoniae 6 constitutively expressing ermB after 20 hrs by agar dilution method; type: functional; summary of the method: as §1
Streptococcus pneumoniae [23] = experiment: Antimicrobial activity against Streptococcus pneumoniae 5 constitutively expressing ermB/mefA after 20 hrs by agar dilution method; type: functional; summary of the method: as §1
[24] = Haemophilus influenzae, 20 h, read-out: MIC

| Compound | MIC (Moraxella catarrhalis [1]) [µg/mL] | MIC (Haemophilus influenzae [2]) [µg/mL] | MIC (Moraxella catarrhalis [3]) [µg/mL] | MIC (Staphylococcus aureus [4]) [µg/mL] | MIC (Streptococcus pneumoniae [5]) [µg/mL] | MIC (Staphylococcus aureus [6]) [µg/mL] | MIC (Streptococcus pneumoniae [7]) [µg/mL] | MIC (Haemophilus influenzae [8]) [µg/mL] | MIC (Streptococcus pneumoniae [9]) [µg/mL] | MIC (Haemophilus influenzae [10]; [24]) [µg/mL] | MIC (Haemophilus influenzae [11]) [µg/mL] | MIC (Streptococcus pyogenes [12]) [µg/mL] | MIC (Streptococcus pneumoniae [13]) [µg/mL] | MIC (Staphylococcus aureus [14]) [µg/mL] | MIC (Staphylococcus aureus [15]) [µg/mL] | MIC (Streptococcus pneumoniae [16]) [µg/mL] | MIC (Streptococcus pneumoniae [17]) [µg/mL] | MIC (Staphylococcus aureus [18]) [µg/mL] | MIC (Streptococcus pyogenes [19]) [µg/mL] | MIC (Streptococcus pneumoniae [20]) [µg/mL] | also measured |
| --- | --- | --- | --- | --- | --- | --- | --- | --- | --- | --- | --- | --- | --- | --- | --- | --- | --- | --- | --- | --- | --- |
| CCOC(=O)[C@H]1[C@H](C)O[C@@H](O[C@H]2[C@H](N(C)C)[C@@H](O)[C@H](O[C@H]3[C@@H](CC=O)C[C@@H](C)[C@@H](O)CN(C)CC(CCCc4ccnc5ccccc45)CCOC(=O)C[C@@H](OC(=O)CC)[C@@H]3OC)O[C@@H]2C)C[C@@]1(C)O (stereo in doubt; form 2) | 1 (≈ 1.01 µM) | 8 (≈ 8.1 µM) | 1 (≈ 1.01 µM) | 0.5 (≈ 0.506 µM) | 0.06 (≈ 0.0607 µM) | 0.5 (≈ 0.506 µM) | 0.06 (≈ 0.0607 µM) | 8 (≈ 8.1 µM) | 16 (≈ 16.2 µM) | 2 (≈ 2.02 µM) | 16 (≈ 16.2 µM) | 0.25 (≈ 0.253 µM) | 0.06 (≈ 0.0607 µM) | 0.25 (≈ 0.253 µM) | 0.25 (≈ 0.253 µM) | 16 (≈ 16.2 µM) | 0.015 (≈ 0.0152 µM) | 0.25 (≈ 0.253 µM) | 0.06 (≈ 0.0607 µM) | 0.03 (≈ 0.0304 µM) | – |
| CCOC(=O)[C@H]1[C@H](C)O[C@@H](O[C@H]2[C@H](N(C)C)[C@@H](O)[C@H](O[C@H]3[C@@H](CC=O)C[C@@H](C)[C@@H](O)CN(C)CC(/C=C\Cc4ccnc5ccccc45)CCOC(=O)C[C@@H](OC(=O)CC)[C@@H]3OC)O[C@@H]2C)C[C@@]1(C)O (stereo in doubt; form 2) | 16 (≈ 16.2 µM) | 128 (≈ 130 µM) | 16 (≈ 16.2 µM) | 4 (≈ 4.06 µM) | 1 (≈ 1.01 µM) | 4 (≈ 4.06 µM) | 1 (≈ 1.01 µM) | 128 (≈ 130 µM) | >128 | 32 (≈ 32.4 µM) | >128 | 4 (≈ 4.06 µM) | 1 (≈ 1.01 µM) | 2 (≈ 2.03 µM) | 2 (≈ 2.03 µM) | >128 | 0.5 (≈ 0.507 µM) | 2 (≈ 2.03 µM) | 1 (≈ 1.01 µM) | 0.5 (≈ 0.507 µM) | – |
| CCOC(=O)[C@H]1[C@H](C)O[C@@H](O[C@H]2[C@H](N(C)C)[C@@H](O)[C@H](O[C@H]3[C@@H](CC=O)C[C@@H](C)[C@@H](O)CN(C)CC(/C=C/Cc4cnc5ccccc5c4)CCOC(=O)C[C@@H](OC(=O)CC)[C@@H]3OC)O[C@@H]2C)C[C@@]1(C)O (stereo in doubt; form 2) | 2 (≈ 2.03 µM) | 16 (≈ 16.2 µM) | 2 (≈ 2.03 µM) | 0.5 (≈ 0.507 µM) | 0.06 (≈ 0.0608 µM) | 0.5 (≈ 0.507 µM) | 0.06 (≈ 0.0608 µM) | 16 (≈ 16.2 µM) | 128 (≈ 130 µM) | – | 64 (≈ 64.9 µM) | 0.5 (≈ 0.507 µM) | 0.06 (≈ 0.0608 µM) | 0.25 (≈ 0.253 µM) | 0.25 (≈ 0.253 µM) | 128 (≈ 130 µM) | 0.015 (≈ 0.0152 µM) | 0.25 (≈ 0.253 µM) | 0.13 (≈ 0.132 µM) | 0.03 (≈ 0.0304 µM) | MIC (Streptococcus pneumoniae [21]): >128 µg/mL; MIC (Streptococcus pneumoniae [22]): >128 µg/mL; MIC (Haemophilus influenzae [10]): 4 µg/mL (≈ 4.06 µM); MIC (Streptococcus pneumoniae [23]): >128 µg/mL |
| CCOC(=O)[C@H]1[C@H](C)O[C@@H](O[C@H]2[C@H](N(C)C)[C@@H](O)[C@H](O[C@H]3[C@@H](CC=O)C[C@@H](C)[C@@H](O)CN(C)CCC(CCCc4ccnc5ccccc45)NC(=O)C[C@@H](OC(=O)CC)[C@@H]3OC)O[C@@H]2C)C[C@@]1(C)O (stereo in doubt; form 2) | 8 (≈ 8.22 µM) | 16 (≈ 16.4 µM) | 8 (≈ 8.22 µM) | 8 (≈ 8.22 µM) | 0.25 (≈ 0.257 µM) | 4 (≈ 4.11 µM) | 0.25 (≈ 0.257 µM) | 8 (≈ 8.22 µM) | 64 (≈ 65.8 µM) | – | 64 (≈ 65.8 µM) | 2 (≈ 2.06 µM) | 0.25 (≈ 0.257 µM) | 4 (≈ 4.11 µM) | 2 (≈ 2.06 µM) | 64 (≈ 65.8 µM) | 0.13 (≈ 0.134 µM) | 4 (≈ 4.11 µM) | 0.5 (≈ 0.514 µM) | 0.25 (≈ 0.257 µM) | MIC (Haemophilus influenzae [10]): 2 µg/mL (≈ 2.06 µM) |
